System: MS2 coat protein
Test: apparent Kd, MS2 coat protein; higher = weaker binding; RNA-MaP array
How it was run: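 With or without input ligand, designed RNAs transcribed on an Illumina sequencing chip from sequenced DNA templates were incubated at room temperature with fluorescently labeled MS2 coat protein at 1.5 nM to 3 μM. The buffer was Tris-HCl pH 7.5 with KCl, MgCl2, BSA, DTT, tRNA and Tween20, and incubation ran 0.8–1.5 h at the lowest and 10–20 min at the highest concentrations. Apparent Kd is reported as the median of fits to binding curves from individual clusters. Designs measured on fewer than 10 clusters are not included.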

[1] = designed as: ON switch for flavin mononucleotide, no ligand
[2] = ligand present: flavin mononucleotide, designed as: ON switch for flavin mononucleotide
[3] = designed as: OFF switch for flavin mononucleotide, no ligand
[4] = ligand present: flavin mononucleotide, designed as: OFF switch for flavin mononucleotide

AUUAUGCAGUGAGAGGAUAUCAUCGAUAAGACAUGAGGAUCACCCAUGUGUGUCAGGGUUACACAUGAGAAGGCUCACCAAACUUU
apparent Kd [1]: 7.28 nM
apparent Kd [2]: 7.49 nM

GUGGCACUCCUAGGAUAUUCACCUUGCGUAGAAAGACAUGAGGAUCACCCAUGUGUCUCUUAUUUGAAGAAGGAGGAACCUCGG
apparent Kd [1]: 12.7 nM
apparent Kd [2]: 13 nM

AUAAUCAAAGGAUAUGGCUAAGCACACAUGAGGAUCACCCAUGUGAUCGUUCGUACAGUUCCAGAAGGUUGGUCCA
apparent Kd [3]: 15 nM
apparent Kd [4]: 13.3 nM

AUACGGCGGUAAAAUCAGAGAGUAAAAGAUACCAGCAAUAAUAAAUGCCCUUGGCAGCUUCUGACAUGAGGAUCACCCAUGUAAA
apparent Kd (designed as: OFF switch for theophylline, no ligand): 15.3 nM
apparent Kd (ligand present: theophylline, designed as: OFF switch for theophylline): 29.1 nM

GUGUUAUAUCCGUAACAUGAGGAUCACCCAUGUGUGAGAUCGAAGGAUAUCUGUCUGAGCUCAAAAGAGAAGGUCGAUACAAUG
apparent Kd [3]: 57.6 nM
apparent Kd [4]: 44.9 nM

CCUUGUGUGAAGGAUAUAGGUUUAUGUUUCUGUCUAGAAGGUCACACAUGAGGAUCACCCAUGUAUAUCCUAGA
apparent Kd [3]: 18.3 nM
apparent Kd [4]: 51.6 nM

AAUGGAGUCGAGAAGGCAGCGACCCACUAAACCUGAGGAUAUCGUCUCCGAAAAUGGGUGGGUGUACAUGAGGAUCACCCAUGU
apparent Kd [3]: 95.2 nM
apparent Kd [4]: 122 nM

CACGCGGAGUUAGGAUAUAACGAUUGUCAGCCGUUAGAAGGAACCCAUCGCAAAUCUACGUCUAACAUGAGGAUCACCCAUGUU
apparent Kd [1]: 6.85 nM
apparent Kd [2]: 5.7 nM

UGAGGUAAGGAGAAGGUCCAACGAUGAAUUUAGGAAGGAUAUCCAACAUGAGGAUCACCCAUGUAAGGGUGCCCGAAGUCAGGA
apparent Kd [3]: 133 nM
apparent Kd [4]: 178 nM

ACAAGCCGAGGAUAUACAAGAAAGGCAAGACUGAUAAGAUAACAUGAGGAUCACCCAUGUAGAAGGCGGAAUAC
apparent Kd [3]: 10.4 nM
apparent Kd [4]: 14.1 nM

ACAACAAAACAGAAGGCCUUAAAUUACAUGAGGAUCACCCAUGUUACACUAUACAAACAGAACAAGGAGGAUAUGUAAGACUGA
apparent Kd [1]: 19.9 nM
apparent Kd [2]: 8.65 nM

UCCAGCAACGAGAAGGUACACAUGAGGAUCACCCAUGUCCGUUGACCGUCUCCAUGGGCGAUGGGUAAGGAUAUCGGGCAGAUG
apparent Kd [1]: 68.9 nM
apparent Kd [2]: 49.4 nM

AUAACGACUUCAGGAUAUCUAAUAUGGCCUAUAUGCUGAAAACAUGAGGAUCACCCAUGUCAAGGAGAGAAGGGAAGACAAACA
apparent Kd [3]: 13.3 nM
apparent Kd [4]: 10.2 nM

GAAUGUUGGAAGAAGGCACGCCCUGCAUGGCGGUGAGGAUAUUCCGUACUUGGAGUGGAAACAUGAGGAUCACCCAUGUAAGUA
apparent Kd [3]: 36.8 nM
apparent Kd [4]: 37 nM

AGGAGCGGAAUAGGAUAUUGUAGAUAUAUCAAACAAGAAGGAUUAGCUAACAUGAGGAUCACCCAUGUGGGAUCAAACUCACUC
apparent Kd [3]: 82.7 nM
apparent Kd [4]: 127 nM

AGGUGUCCAGGAGGAUAUGAUUGCAACACGCCCUCAGAAGGCCUUAUAUACAAAGCAUACAUGAGGAUCACCCAUGUAAUUGGA
apparent Kd [1]: 8.74 nM
apparent Kd [2]: 9.11 nM

CCGAUGAUGAUAGGAUAUCUAGGAGUUAAGACGCCGUCUACAUGAGGAUCACCCAUGUUUCGAUUAGAGAAGGAUCGGGAUUCG
apparent Kd [1]: 13.1 nM
apparent Kd [2]: 7.13 nM

UCGCUAUUGUCGGCCGCCACUACUGCAGGGAAACAAAUAUAACCACAUGAGGAUCACCCAUGUCUUAGGACCGGGACACCCAUCU
apparent Kd (designed as: ON switch for tryptophan, no ligand): 98.3 nM
apparent Kd (ligand present: tryptophan, designed as: ON switch for tryptophan): 80.7 nM

CAGAGUUCCUAAGGAUAUUGCUGGUCCGCAGUUCAAGAAGGUAGGUAUAAAAUGCUUAAACAUGAGGAUCACCCAUGUCAAGCC
apparent Kd [1]: 6.75 nM
apparent Kd [2]: 6.08 nM

UAGACUCAGUAGAAGGAUGAUAUUACGAUAUAACGUGACAUGAGGAUCACCCAUGUCUUCUGGUCAUAGGAUAUACGCGAAAUG
apparent Kd [1]: 45.6 nM
apparent Kd [2]: 21.3 nM

GUUGCACAUGAGGAUCACCCAUGUUUGGAUACCAGUCUCUGUAAUGACCCUUGGCAGCCACCAUAGACGCUUGAGUAGAGCCUGA
apparent Kd (designed as: ON switch for theophylline, no ligand): 15 nM
apparent Kd (ligand present: theophylline, designed as: ON switch for theophylline): 16 nM

UUACCAGCAGGAUAUUCAUCUGUUAACAUGAGGAUCACCCAUGUCUCGUGAUCGAACUAGGAAGAAGGGCUUAUAC
apparent Kd [3]: 74.4 nM
apparent Kd [4]: 77.3 nM

ACCAUGUAAGGAUAUCACAAGUUGAGUAGUUCGUUUGGGUGUGAGAAGGUACAUGAGGAUCACCCAUGUUCUGG
apparent Kd [3]: 154 nM
apparent Kd [4]: 237 nM

AUUCCACAUGAGGAUCACCCAUGUUCUGCUCUGCAUGGAAACAGAAGGAUUCGCGUCAGGUCGAAAUAGGAUAUGUUGUCAAAG
apparent Kd [3]: 33.6 nM
apparent Kd [4]: 28.5 nM

AAACAGAGCAGAGGAUAUAUGAUAUGCCGAACAUGAGGAUCACCCAUGUCUUCGCGUAGCGCCCCAUAGAAGGCUGAUAGCAAC
apparent Kd [1]: 16.6 nM
apparent Kd [2]: 14 nM

AUGUGAGGACAUGAGGAUCACCCAUGUCGGGAACCUCUCGCAGAGGAUAUUCGAGAAGCAACGUUGAAGAAGGCUGGCGAAACC
apparent Kd [3]: 18.1 nM
apparent Kd [4]: 13.7 nM
